This passage reports ED50 and Locomotor activity results from ChEMBL document CHEMBL1123775, “C3-methylated 5-hydroxy-2-(dipropylamino)tetralins: conformational and steric parameters of importance for central dopamine receptor activation” (1987).

Test [1] has as its system Rattus norvegicus. As to the kind of experiment: Effect of in vivo DOPA accumulation in nonpretreated rats at limbic region, at 5 mg/kg dosage administered subcutaneously; I = Inactive. The class given is functional, organism-based. Also noted: dose 5 mg/kg. The note with it: Limbic system. An outline of the steps:
(§1)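 Nonpretreated rats given test drug sc 65 min and NSD 1015 (100 mg/kg ip) 30 min before death; saline controls. Limbic and striatal DOPA by HPLC with electrochemical detection.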

Test [2] relates to Rattus norvegicus. As to the kind of experiment: Effect on in vivo DOPA accumulation in nonpretreated rats at striatum region at 5 mg/kg dosage administered subcutaneously; I = Inactive. Also noted: dose 5 mg/kg. The test is classed as functional, organism-based. An outline of the steps: as §1
Test [3] relates to Rattus norvegicus. Kind of test: Effect of in vivo DOPA accumulation in reserpine-pretreated rats at limbic region, at 5 mg/kg dosage administered subcutaneously. The test is classed as functional, Limbic system. The note with it: route subcutaneous.
Test [4] deals with Rattus norvegicus. Kind of test: In vivo locomotor activity (accumulated counts/30 min) in reserpine-pretreated rats, after subcutaneous administration of 52 uM/Kg. The class given is functional. An outline of the steps:
(§2)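 Rats pretreated with reserpine 5 mg/kg sc 18 h earlier, then test drug sc immediately before session; photocell motility counts accumulated over 30 min, with gross behaviour observed through mirror. Mean ± SEM, n = 3-4; Student's t test vs saline controls; haloperidol pretreatment 0.5 mg/kg ip 30 min before used to test antagonism.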

The test system of test [5] is Rattus norvegicus. As to the kind of experiment: Evaluated for in vivo locomotor activity in nonpretreated rats, measured as accumulated counts/30 min at a dose of 52 umol/kg administered sc. The test is classed as functional. An outline of the steps: (§3)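 Nonpretreated rats injected sc with test drug 5 min before session; motility by photocell recording, counts accumulated over 30 min. Expressed as percent of saline controls, means ± SEM, n = 3-5; Student's t test vs saline controls.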

Test [6] has as its system Rattus norvegicus. As to the kind of experiment: Effect of in vivo DOPA accumulation in reserpine-pretreated rats at striatum region, at 5 mg/kg dosage administered subcutaneously. The class given is functional. Conditions: sc, route subcutaneous.
The subject of test [7] is Rattus norvegicus. As to the kind of experiment: Effect on in vivo DOPA accumulation in nonpretreated rats at Limbic region, at 5 mg/kg dosage administered subcutaneously; I = Inactive. The test is classed as functional, organism-based. Also noted: dose 5 mg/kg. Conditions: Limbic system. An outline of the steps: as §1
Test [8] has as its system Rattus norvegicus. Kind of test: Effect of in vivo DOPA accumulation in reserpine-pretreated rats at striatum region, at 5 mg/kg dosage administered sc; I = Inactive. The test is classed as functional, organism-based. More on the design: dose 5 mg/kg.
The subject of test [9] is Rattus norvegicus. As to the kind of experiment: Effect of in vivo DOPA accumulation in reserpine-pretreated rats at striatum region, at 5 mg/kg dosage administered sc. The class given is functional. Conditions: route subcutaneous.
Test [10] deals with Rattus norvegicus. Kind of test: In vivo locomotor activity (accumulated counts/30 min) in reserpine-pretreated rats, after subcutaneous administration of 0.32 uM/Kg. The test is classed as functional. The method, boiled down:
as §2

For test [11], the system named is Rattus norvegicus. Kind of test: Effect on in vivo DOPA accumulation in nonpretreated rats at striatum region, at 5 mg/kg dosage administered subcutaneously; I = Inactive. The class given is functional, organism-based. Also noted: dose 5 mg/kg. The method, boiled down: as §1
The subject of test [12] is Rattus norvegicus. Kind of test: In vivo locomotor activity (accumulated counts/30 min) in reserpine-pretreated rats, after subcutaneous administration of 10 uM/Kg. The class given is functional. The method, boiled down:
as §2

Test [13] relates to Rattus norvegicus. Kind of test: Effect of in vivo DOPA accumulation in reserpine-pretreated rats at limbic region, at 5 mg/kg dosage administered subcutaneously; I = Inactive. The class given is functional, organism-based. More on the design: dose 5 mg/kg. Conditions: Limbic system.
The test system of test [14] is Rattus norvegicus. Kind of test: In vivo locomotor activity (accumulated counts/30 min) in nonpretreated rats after subcutaneous administration of 3.2 uM/Kg. The test is classed as functional. The method, boiled down:
as §3

Test [15] relates to Rattus norvegicus. Kind of test: In vivo locomotor activity (accumulated counts/30 min) in reserpine-pretreated rats, after subcutaneous administration of 3.2 uM/Kg. The test is classed as functional. An outline of the steps: as §2
Test [16] relates to Rattus norvegicus. As to the kind of experiment: In vivo locomotor activity (accumulated counts/30 min) in nonpretreated rats after subcutaneous administration of 0.32 uM/Kg. The class given is functional. An outline of the steps: as §3
The subject of test [17] is Rattus norvegicus. As to the kind of experiment: In vivo locomotor activity (accumulated counts/30 min) in reserpine-pretreated rats, after subcutaneous administration of 39 uM/Kg. The class given is functional. An outline of the steps: as §2
Test [18] relates to Rattus norvegicus. Kind of test: In vivo locomotor activity (accumulated counts/30 min) in reserpine-pretreated rats, after subcutaneous administration of 0.31 umol/kg. The class given is functional. The method, boiled down: as §2
[19] abbreviates: Rattus norvegicus, Limbic system, sc, read-out: ED50.

Calls of active or inactive are those of the source. The calls are words filed in the database; no cut-off is given here.

With `CCCN(CCC)[C@@H]1Cc2cccc(O)c2C[C@H]1C` (stereo in doubt; (+)5) [listing 1 of 2 here], the ED50 entry in test [1] and in test [2] was “inactive” each time.
For `CCCN(CCC)[C@@H]1Cc2cccc(O)c2C[C@H]1C` (stereo in doubt; (+)5) [listing 2 of 2 here], the ED50 stood at 25 µM/kg in test [3] (dose 5 mg/kg) and 25 µmol/kg in [6]. Also, the Locomotor activity in [4] came to 55; in test [5], 84.
`CCCN(CCC)[C@@H]1Cc2cccc(O)c2C[C@@H]1C`: the ED50 entry in test [7], in test [8], in test [11] and in test [13] was “inactive” each time. The ED50 in [3] (setting [19]) and in [9] was 0.005 µmol/kg throughout. Besides, the Locomotor activity in test [5] was determined as 70; in test [10], 110; in test [12], 12.
Take `CN1CCc2cccc3c2[C@H]1Cc1ccc(O)c(O)c1-3` [APOMORPHINE]: the values for the Locomotor activity in test [14], in test [15] and in test [16] were 277, 366 and 52, respectively. In addition, the ED50 turned out to be 0.041 µmol/kg in test [3] (setting [19]) and 0.044 µmol/kg in [9].
For `CCCN(CCC)[C@@H]1CCc2c(O)cccc2C1`, in test [17], the Locomotor activity is 43. Moreover, the ED50 was 0.41 µmol/kg in test [3] (setting [19]) and 0.65 µmol/kg in test [9].
With `CCCN(CCC)[C@@H]1Cc2cccc(O)c2C[C@H]1C` (stereo in doubt; (-)5), the ED50 was 3.5 µM/kg in test [3] (dose 5 mg/kg) and 3.1 µmol/kg in test [9]. The Locomotor activity in test [4] is 53.
Take `CCCN(CCC)[C@H]1CCc2c(O)cccc2C1`: the ED50 in [3] (setting [19]) and in test [9] was 0.004 µmol/kg throughout. For the same compound, in test [18], the Locomotor activity was found to be 155.
